VIM-2 inhibitor: blocks Pseudomonas aeruginosa VIM-2 metallo-beta-lactamase; purified VIM-2, nitrocefin hydrolysis, epi-absorbance fluorescence; inhibition, % at 5.6 µM; 0.89% of 290,000 active;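 active = inhibition above the mean of all tested compounds plus 3 SD, cutoff set per screening run, cut at about 7.5% in these data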;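 note: red hydrolysis product quenches plate fluorescence so inhibitors raise well fluorescence; 0% = enzyme with DMSO and 100% = DMSO without enzyme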
IMP-1 inhibitor: blocks Pseudomonas aeruginosa IMP-1 metallo-beta-lactamase; purified IMP-1, nitrocefin hydrolysis, epi-absorbance fluorescence; inhibition, % at 5.6 µM; 0.45% of 290,000 active; AID 1556;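 active = inhibition above the mean plus 3 SD of all compounds in the same screening run, cut at about 4.5% in these data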;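 note: 0% = IMP-1 with DMSO and 100% = DMSO wells lacking enzyme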
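System: purified IMP-1; amount: IMP-1 0.2 nM before substrate addition; compound: single dose, 5.6 µM; times: 25 °C, 15 min preincubation, 25 min reaction; signal: Epi-absorbance via hydrolysed-nitrocefin quenching of white-plate fluorescence, 480/530 nm, EDTA stop; benchmarks: DMSO with and without IMP-1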
proCasp3 act: activates human procaspase-3; 0.11% of 330,000 active; P42574; recombinant procaspase-3 D3A, Ac-DEVD-pNA absorbance 405 nm; activation, % at 8.5 µM;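 active = activation above the mean of all tested compounds plus 3 SD, cut at about 21% in these data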;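 note: 0% = DMSO alone and 100% = DMSO wells spiked with extra 5 µM PC-3 D3A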
Target sequence (P42574 whole entry D9A/D28A/D175A): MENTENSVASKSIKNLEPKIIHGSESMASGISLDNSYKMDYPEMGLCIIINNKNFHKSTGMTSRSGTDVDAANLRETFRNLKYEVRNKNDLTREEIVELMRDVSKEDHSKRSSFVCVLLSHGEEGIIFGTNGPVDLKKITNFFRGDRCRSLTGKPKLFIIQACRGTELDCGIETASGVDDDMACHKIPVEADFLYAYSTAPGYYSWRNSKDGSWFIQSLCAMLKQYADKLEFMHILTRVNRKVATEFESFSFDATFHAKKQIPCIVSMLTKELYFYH
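Assay system – Procaspase-3 D3A mutant, all three cleavage aspartates alanine · Controls – DMSO-only low control, 5 µM PC-3 D3A high control · Schedule – 1 h compound preincubation, 2 h substrate hydrolysis at 25 °C · Signal – 405 nm absorbance of p-nitroaniline, reads at 0 and 120 min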
Neddylation inh: blocks human cullin neddylation. P61081+Q13564. calls only at 25 µM. 0.58% of 360,000 active. TR-FRET cullin neddylation, biochemical; in the data active = inhibition above about 36%
procasp7 counter: counter-screen: procaspase-7 (human) activation; P55210; recombinant procaspase-7, Ac-DEVD-pNA absorbance 405 nm; D23A/D198A/D206A triple mutant, cannot self-cleave; scale: DMSO 0, 5 µM enzyme 100; activation, % at 8.5 µM; 0.093% of 330,000 active;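 active = percent activation above the screen-wide mean plus 3 SD, cut at about 25% in these data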
Target sequence (P55210 whole entry D23A/D198A/D206A): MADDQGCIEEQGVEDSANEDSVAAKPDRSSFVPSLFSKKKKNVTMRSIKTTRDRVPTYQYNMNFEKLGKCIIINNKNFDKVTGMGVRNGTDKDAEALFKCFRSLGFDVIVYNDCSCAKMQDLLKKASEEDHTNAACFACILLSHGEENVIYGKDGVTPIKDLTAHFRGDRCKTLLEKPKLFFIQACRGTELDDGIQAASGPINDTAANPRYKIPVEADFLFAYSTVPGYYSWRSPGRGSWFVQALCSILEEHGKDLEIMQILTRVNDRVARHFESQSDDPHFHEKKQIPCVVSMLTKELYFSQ
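buffer or medium = Zinc-free HEPES/NaCl buffer, pH 7.4 | material = Procaspase-7 triple mutant (PC-7 D3A) | input = 2 µM procaspase-7 mutant as dispensed | signal = Epi-absorbance of released pNA at 405 nm, two timepoints | timing = 1 h preincubation, 2 h reaction | replicates = singlicate compound testing | evaluation = % activation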
PolyA inh: yeast polyadenylation inhibition | AID 1875 | 0.02% of 300,000 active | activity score, % at 12 µM | S. cerevisiae SKY197-pL101 polyadenylation reporter, beta-gal luminescence; efflux-impaired pdr1/pdr3 knockout yeast; score 100 = 6 SD above DMSO;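 active = lowest replicate activity score at least 50, where 100 means six control SD above control mean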;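 note: yeast exposed to compound for 9 h at 30 °C; higher score means more reporter readthrough which indicates perturbed polyadenylation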
Neddyl inh conf: cullin neddylation inhibition, confirmation. 13% of 1,800 active. calls only at 25 µM. shares compounds with Neddylation inh. TR-FRET cullin neddylation biochemical assay; in the data active = inhibition above about 40%;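 note: neddylation substrate is the cullin 1 ring ligase complex with SKP2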
* marks the source's active call; other numbers are inactive results; i = inactive; ? = inconclusive; . = not tested or not shown; + = active, no number. Hits are enriched below; roughly 1.7% of the tested compounds scored in any of these assays.

SMILES	VIM-2 inhibitor	IMP-1 inhibitor	proCasp3 act	Neddylation inh	procasp7 counter	PolyA inh	Neddyl inh conf
COc1cccc(/C=C/C(=O)OCC(=O)NCCC2=CCCCC2)c1OC	.	.	6.0	+	11.2	.	i
CS(=O)(=O)Nc1ccc(-c2cncc3nccn23)cc1	.	.	.	+	.	.	.
CN(C)c1ccc(/C=N/NC(=O)CCc2nc3ccccc3[nH]2)cc1	0.4	-2.1	-4.5	+	0.6	-1.3	+
CC(=Nc1ccc(C)c(C)c1)C1=C(O)CSC1=O	-1.2	0.0	-7.8	i	-4.6	17.8	.
O=C(C1=NN[C@@H]2C(=O)N(c3cccc(C(F)(F)F)c3)C(=O)[C@H]12)C(c1ccccc1)c1ccccc1	-2.0	-2.7	0.9	i	5.5	10.2	.
CC(/C=N/n1c(COc2ccccc2)n[nH]c1=S)=C\c1ccccc1	-4.2	-5.0	-7.8	i	-1.4	-24.0	.
Cc1ccc2nc(C)cc(Nc3ccc4c(c3)OCCO4)c2c1	10.8*	-2.4	-3.0	i	-3.2	23.3	.
N#CC(C#N)=Cc1cn(-c2ncc(C(F)(F)F)cc2Cl)c2ccccc12	-2.2	-1.9	9.8	+	3.7	12.8	i
CN(C)c1ccc(/C=N/NC(=O)c2cccc(N3CCCC3=O)c2)cc1	-2.2	-3.8	5.4	+	12.0	?	i
S=C1NCN(Cc2ccco2)CN1Cc1ccco1	-1.7	-1.8	1.2	i	1.9	3.3	.
NCc1cc2c3c(c1)CCCN3CCC2	9.0*	-2.1	-4.4	i	1.8	24.1	.
CC(C)CN(C(=O)COC(=O)c1ccccc1NCc1ccco1)c1c(N)n(Cc2ccccc2)c(=O)[nH]c1=O	.	.	0.4	+	-1.7	2.0	i
Cn1cc(-c2ccc(Cl)cc2)cc(C#N)c1=O	-3.4	-3.9	8.2	+	5.3	2.0	i
CN(C)C(=O)c1ccc(NC(=O)c2cc(-c3ccco3)nc3ccccc23)cc1	-1.3	-1.9	.	+	.	-9.8	.
CCc1cccc(NC(=O)CCS(=O)(=O)c2ccc(Br)cc2)c1	-0.8	9.8*	-1.3	i	-7.8	-5.6	.
O=C(COc1ccccc1)Nc1cccc2c1CCCC2	0.8	-1.1	6.2	i	11.5	-4.8	.
CCC(C)(C)NC(=O)C(c1ccccc1)N(C(=O)c1csnn1)C1CC1 (stereo unspecified)	-3.4	-7.0	0.1	i	7.0	-4.1	.
O=c1c(Br)c(N2CCCCC2)cnn1-c1ccccc1	-1.7	-3.3	0.3	i	0.0	-25.0	.
CC(=O)c1ccc(S(=O)(=O)N(CCCO)Cc2cc3cc4c(cc3[nH]c2=O)OCCO4)cc1	0.2	1.1	6.0	i	-0.2	-0.9	.
COc1cc2ccccc2cc1C(=O)OCC(=O)N(CC(C)C)c1c(N)n(Cc2ccccc2)c(=O)[nH]c1=O	.	.	5.7	+	3.4	2.7	i
Cc1ccc(S(=O)(=O)N2CCN(c3ccnc4cc(Cl)ccc34)CC2)cc1C	-0.6	-1.7	-3.5	i	-1.6	4.2	.
C/C(=N\NC(N)=S)c1ccc(-n2ccnc2)cc1	10.0*	-1.7	-9.9	i	-16.7	-22.7	.
COc1ccc(-c2cc(-c3ccccc3)nc3ncnn23)cc1	-0.1	-1.3	7.3	.	1.6	-4.6	.
COc1ccc(CCNC(=O)COC(=O)/C=C/c2ccc(OC)cc2OC)cc1	.	.	-8.6	i	3.3	.	.
CCOC(=O)c1cnc2c(C)c(Cl)ccc2c1N1CCOCC1	-2.8	-3.1	2.3	i	2.3	?	.
SMILES	VIM-2 inhibitor	IMP-1 inhibitor	proCasp3 act	Neddylation inh	procasp7 counter	PolyA inh	Neddyl inh conf
CCN(CC)CCNC(=O)c1ccc(NC(=O)c2cc(-c3ccco3)nc3ccccc23)cc1	2.4	-1.1	2.7	+	2.5	5.7	i
COCc1ccc(C(=O)N2CCCC(C(=O)c3ccc(SC)cc3)C2)s1 (stereo unspecified)	-0.8	-1.1	-0.8	i	-1.1	11.7	.
CCOC(=O)CC1COc2ccccc2N1C(=O)c1ccc(C)cc1 (stereo unspecified)	0.4	-0.8	2.5	i	4.1	-10.8	.
Cc1[nH]c2ccccc2c1/C=N/NC(=O)c1cc(-c2cccs2)[nH]n1	-4.4	-2.9	0.9	+	1.3	-3.0	i
COCCN(C(=O)COC(=O)c1cc2ccccc2cc1OC)c1c(N)n(Cc2ccccc2)c(=O)[nH]c1=O	.	.	10.3	+	5.7	14.3	+
NCCCCc1ccc2ccc3cccc4ccc1c2c34	.	.	.	+	.	.	i
COCC(C)NC(=O)c1cccc([N+](=O)[O-])c1 (stereo unspecified)	-0.3	0.3	3.7	i	-4.0	11.9	.
COC(=O)Cn1cccc1C(=O)c1ccccc1	0.8	0.3	6.2	i	-0.5	-29.9	.
N=C1C(c2nc3ccccc3[nH]2)=C(O)CN1c1ccccc1	-5.4	-6.7	13.6	i	1.6	-9.0	.
O=C(Cn1ccsc1=NC(=O)C(F)(F)F)c1ccccc1	-4.0	-3.1	5.6	i	8.2	11.9	.
COc1ccccc1NC(=S)N/N=C1\CC(C)(C)Oc2ccc(O)cc21	-3.0	-3.2	-11.7	+	-7.0	-9.6	i
CCN1CCN(CCNC(=O)CCCn2nc(C)c3c(C)n(-c4ccc(C)cc4)nc3c2=O)CC1	0.8	-0.6	0.6	i	-2.8	-1.2	.
CCSc1ccccc1C(=O)NC1CCCCC1	-1.6	-1.5	-7.2	i	-10.4	11.4	.
NNC(=O)Cn1c(-c2ccccn2)nc2ccccc21	-1.5	-1.9	6.0	i	6.6	17.2	.
O=C(c1cnc2n(c1=O)CCS2)N1CCN(C(c2ccccc2)c2ccc(Cl)cc2)CC1 (stereo unspecified)	0.7	5.9*	1.1	i	5.2	3.7	.
CCN(CC)CCNC(=O)Cn1c(-c2ccccn2)nc2ccccc21	-2.4	-1.2	-7.4	+	-6.9	4.5	+
COc1ccc(N2CCN(c3nc(Cl)nc(N4CCOCC4)n3)CC2)cc1	-0.5	-2.9	2.6	i	5.7	-5.1	.
O=C(NNC(=O)C1C2CCCCC21)c1coc(=O)c(Br)c1 (stereo unspecified)	-2.8	-2.7	-1.0	+	3.3	-4.7	i
CC1(C)CC(=O)C2=C(C1)c1c(ccc3ccccc13)NC2c1ccc(OCC(=O)O)cc1 (stereo unspecified)	1.7	2.1	0.1	.	3.6	-26.3	.
COc1ccc(NC(=S)N/N=C2\CC(C)(C)Oc3ccc(O)cc32)cc1	-0.7	-0.2	-5.0	+	-3.0	18.3	i
CCOC(=O)CSc1ccc2nnc(-c3cccnc3)n2n1	2.5	-1.8	-3.4	+	4.3	-8.6	.
